For test [1], the system named is Culex pipiens pallens. The test is described as follows: Larvicidal activity against Culex pipiens pallens (mosquito) at 1 mg/kg. The format is functional.
Test [2] has as its system Culex pipiens pallens. The test is described as follows: Larvicidal activity against Culex pipiens pallens (mosquito). Type of test: functional.
Test [3] concerns Tetranychus cinnabarinus. The test is described as follows: Acaricidal activity against Tetranychus cinnabarinus (carmine spider mite) larvae at 600 mg/kg by leaf dip method. The format is functional.
The test system of test [4] is Culex pipiens pallens. The test is described as follows: Larvicidal activity against Culex pipiens pallens (mosquito) at 0.5 mg/kg. Type of test: functional.
For test [5], the system named is Tetranychus cinnabarinus. Nature of the test: Acaricidal activity against Tetranychus cinnabarinus (carmine spider mite) adults at 600 mg/kg by leaf dip method. The format is functional.
For test [6], the system named is Culex pipiens pallens. Nature of the test: Larvicidal activity against Culex pipiens pallens (mosquito) at 2 mg/kg. Type of test: functional.
The test system of test [7] is Tetranychus cinnabarinus. The test is described as follows: Acaricidal activity against Tetranychus cinnabarinus (carmine spider mite) eggs at 600 mg/kg by leaf dip method. The format is functional, Egg.
For test [8], the system named is Aphis craccivora. The test is described as follows: Larvicidal activity against Aphis craccivora (cowpea aphid) at 200 mg/kg by leaf dip method. The format is functional.
In test [9] the test system is Tetranychus cinnabarinus. The test is described as follows: Acaricidal activity against Tetranychus cinnabarinus (carmine spider mite) adults at 200 mg/kg by leaf dip method. The format is functional.
Test [10] relates to Culex pipiens pallens. The test is described as follows: Larvicidal activity against Culex pipiens pallens (mosquito) at 5 mg/kg. Type of test: functional.
Test [11] concerns Tetranychus cinnabarinus. Nature of the test: Acaricidal activity against Tetranychus cinnabarinus (carmine spider mite) larvae at 200 mg/kg by leaf dip method. The format is functional.
Test [12] concerns Aphis craccivora. The test is described as follows: Larvicidal activity against Aphis craccivora (cowpea aphid) at 600 mg/kg by leaf dip method. The format is functional.
Test [13] has as its system Tetranychus cinnabarinus. Nature of the test: Acaricidal activity against Tetranychus cinnabarinus (carmine spider mite) eggs at 200 mg/kg by leaf dip method. The format is functional, Egg.
Test [14] deals with Plutella xylostella. The test is described as follows: Stomach toxicity against Plutella xylostella (diamondback moth) assessed as larvicidal activity at 600 mg/kg by leaf dip method. Type of test: functional.
The subject of test [15] is Plutella xylostella. Nature of the test: Stomach toxicity against Plutella xylostella (diamondback moth) assessed as larvicidal activity at 200 mg/kg by leaf dip method. Type of test: functional.
The subject of test [16] is Helicoverpa armigera. The test is described as follows: Stomach toxicity against third-instars Helicoverpa armigera assessed as larvicidal activity at 110 mg/kg at 25 +/- 1 degC after 3 days. Type of test: functional. Put shortly:
(§1)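 Diet-incorporation assay on third-instar larvae. Samples dissolved in acetone to the desired final concentrations; 3 mL of test solution mixed evenly into about 27 g of prepared feed, then dispensed into 24-well plates. Run in triplicate at 25 ± 1 °C. Dead/alive scoring 3 days after treatment; mortality corrected by Abbott's formula on a 0–100 scale.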

For test [17], the system named is Helicoverpa armigera. The test is described as follows: Stomach toxicity against third-instars Helicoverpa armigera assessed as larvicidal activity at 11 mg/kg at 25 +/- 1 degC after 3 days. Type of test: functional. Put shortly:
as §1

The test system of test [18] is Helicoverpa armigera. The test is described as follows: Stomach toxicity against third-instars Helicoverpa armigera assessed as larvicidal activity at 22 mg/kg at 25 +/- 1 degC after 3 days. The format is functional. The method, boiled down:
as §1

Test [19] deals with Helicoverpa armigera. The test is described as follows: Stomach toxicity against third-instars Helicoverpa armigera assessed as larvicidal activity at 55 mg/kg at 25 +/- 1 degC after 3 days. The format is functional. Put shortly: as §1
For test [20], the system named is Helicoverpa armigera. The test is described as follows: Stomach toxicity against third-instars Helicoverpa armigera assessed as larvicidal activity at 5.5 mg/kg at 25 +/- 1 degC after 3 days. Type of test: functional. Put shortly: as §1
For test [21], the system named is Helicoverpa armigera. The test is described as follows: Stomach toxicity against third-instars Helicoverpa armigera assessed as larvicidal activity at 25 +/- 1 degC after 3 days. The format is functional. The method, boiled down: as §1

Each structure is given as a SMILES string.

`CCc1nn(C)c(C(=O)NCc2ccc(C(C)(C)C)cc2)c1Cl` [TEBUFENPYRAD]: the Activity is listed as 70% in the test on Culex pipiens pallens [1]; 100% in the test on Tetranychus cinnabarinus [3]; 0% with Culex pipiens pallens [4]; 100% in the test with Tetranychus cinnabarinus [5]; 100% with Culex pipiens pallens [6]; 100% in the test on Tetranychus cinnabarinus [7]. Moreover, the Activity in the test on Aphis craccivora [8], with Tetranychus cinnabarinus [9], in the test on Culex pipiens pallens [10], in the test on Tetranychus cinnabarinus [11], in the test with Aphis craccivora [12] and in the test with Tetranychus cinnabarinus [13] was 100% each time. The LC50 in the test with Culex pipiens pallens [2] worked out at 0.61 mg/kg.
Regarding `CCc1cc(C(=O)NC(CCl)c2ccc(Oc3ccccc3)cc2)n(C)n1` (centres undefined), the Activity with Plutella xylostella [14] was found to be 45%; in the test on Culex pipiens pallens [1], 100%; in the test on Tetranychus cinnabarinus [3], 40%; in the test on Plutella xylostella [15], 30%; with Culex pipiens pallens [4], 60%; with Helicoverpa armigera [16], 100%. In addition, the Activity was 50% in the test with Tetranychus cinnabarinus [5]; 100% in the test with Culex pipiens pallens [6]; 50% with Tetranychus cinnabarinus [7]; 95% in the test on Aphis craccivora [8]; 0% in the test on Tetranychus cinnabarinus [9]; 100% with Culex pipiens pallens [10]. The Activity in the test with Tetranychus cinnabarinus [11] amounted to 30%; with Helicoverpa armigera [17], 0%; in the test on Helicoverpa armigera [18] it was 40%; in the test on Helicoverpa armigera [19], 100%; in the test on Aphis craccivora [12], 100%; in the test on Tetranychus cinnabarinus [13], 40%. In addition, the LC50 with Culex pipiens pallens [2] worked out at 0.35 mg/kg.
For the molecule `CCc1nn(C)c(C2=NC(c3ccc(Oc4ccccc4)cc3)CO2)c1Cl` (centres undefined), the Activity in the test on Plutella xylostella [14] was 90%; with Culex pipiens pallens [1], 0%; in the test with Tetranychus cinnabarinus [3], 25%; with Plutella xylostella [15], 20%; with Helicoverpa armigera [20] it was 60%; in the test on Helicoverpa armigera [16] it was 100%. Moreover, the Activity is reported as 0% in the test on Tetranychus cinnabarinus [5]; 60% in the test on Culex pipiens pallens [6]; 0% in the test with Tetranychus cinnabarinus [7]; 60% in the test on Aphis craccivora [8]; 100% in the test with Culex pipiens pallens [10]; 0% with Tetranychus cinnabarinus [11]. Moreover, the Activity in the test on Helicoverpa armigera [17] is given as 90%; in the test with Helicoverpa armigera [18], 100%; in the test on Helicoverpa armigera [19], 100%; with Aphis craccivora [12] it was 90%. The LC50 in the test with Helicoverpa armigera [21] stood at 2.8 mg/kg.

(Values after ChEMBL document CHEMBL3046583, “Design, synthesis, and insecticidal activity of novel pyrazole derivatives containing α-hydroxymethyl-N-benzyl carboxamide, α-chloromethyl-N-benzyl carboxamide, and 4,5-dihydrooxazole moieties” (2012).)
